# Screens deposited in PubChem BioAssay by several laboratories.
# iPSC survival up = enhancers of human iPSC single-cell survival; hiPSC single-cell survival, ATPlite luminescence; 100% = ROCK inhibitor wells, 0% = DMSO; survival enhancement, % at 20 µM; 360,000 tested, 0.044% active; in the data active means survival enhancement above about 18%;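 further: cells exposed to compounds for 16 hours before the ATP read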
# FAS TE block = inhibitors of human fatty acid synthase thioesterase domain; recombinant FAS-TE, OMFH fluorogenic substrate, fluorescence endpoint; inhibition, % at 15 µM; P49327; 360,000 tested, 0.67% active; AID 602261;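 active means compounds whose normalised, plate-corrected inhibition of enzyme fluorescence in the single-dose primary screen is 50% or more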;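 further: 0% = DMSO with enzyme and 100% = substrate without enzyme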
# MT1-MMP act inh = inhibitors of human MT1-MMP activation | P50281 | HT1080 RFP-PRO-GFP cells, GFP/RFP ratio fluorescence, overnight; percent of plate control window, DMSO zero | GFP/RFP ratio change, % at 20 µM | 360,000 tested, 0.061% active | AID 651647;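 active means GFP/RFP ratio change of at least 30% with cell ATP level not reduced by more than half and red fluorescence within 50% of control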
#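 Material – HT1080 RFP-PRO-GFP cells · Control set – DMSO wells and RFP-L50D-GFP cells · Incubation – overnight cell settling, then overnight compound exposure, 37 °C, 5% CO2 · Compound dosing – single-point 20 µM compound, 1% DMSO · Read-out – GFP/RFP fluorescence ratio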
# SKN-1 inh = C. elegans SKN-1 inhibition. 360,000 tested, 0.49% active. inhibition, % at 21.8 µM. C. elegans VP596 Pgst-4::GFP/RFP ratio, acrylamide-induced, 24 h;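 active means interference check ratio from 0.5 to 1.5 plus GFP to RFP signal ratio inhibition reaching or exceeding a fixed threshold, cut at about 30% in these data, passing the limit was not always enough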
# DAGLB inhibitor = blocks human DAGLB lipase activity; HEK293T DAGLB membrane lysate, EnzChek fluorogenic substrate; inhibition, % at 5.17 µM; 340,000 tested, 0.059% active; AID 504411; in the data active means inhibition above about 34%;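 further: 0% = enzyme with vehicle and 100% = wells lacking enzyme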
# DAGLB inh conf = DAGLB (human) inhibition, confirmation screen. AID 504445. shares compounds with DAGLB inhibitor. HEK293T DAGLB membrane lysate, EnzChek fluorogenic substrate. inhibition, % at 5.17 µM. 190 tested, 73% active;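 active means mean inhibition over triplicate wells above a set limit taken from the primary lipase screen, cut at about 34% in these data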;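 further: 0% = DAGLB with DMSO and 100% = wells lacking DAGLB enzyme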
# Numbers without * were called inactive; nt = not tested or not shown. Only some compounds are listed: those with a hit (about 1.3% of all), similar ones and a draw of the others.
SMILES,iPSC survival up,FAS TE block,MT1-MMP act inh,SKN-1 inh,DAGLB inhibitor,DAGLB inh conf
COc1ccc(OC)c(CN2C(=O)CN(S(C)(=O)=O)CC2(C)C(=O)NC(C)C)c1 (centres undefined),nt,nt,13,3,nt,nt
COc1ccc(N/C=C2\C(=O)CCc3c2oc2cc(Cl)c(O)c(Cl)c32)cc1,0,-22,-12,4,36*,38*
N#Cc1cccc(C(=O)C(=O)N2CCN(c3ccccc3)CC2)c1,nt,nt,1,-5,nt,nt
COc1cccc(C(=O)NNc2c3ccccc3nc3ccccc23)c1,0,-1,22,4,45*,44*
Brc1ccc(N/N=C(/N=Nc2nn[nH]n2)c2ccccc2)cc1,-1,40,18,-6,46*,78*
CCOc1cc(/C=C2\N=C(SCC)SC2=O)cc([N+](=O)[O-])c1OC(C)=O,2,2,-2,3,50*,37*
Cc1cc(N=Nc2ccccc2)c(NCC(O)C(O)C(O)CO)cc1C (centres undefined),-1,5,22,13,45*,43*
O=C1C(NS(=O)(=O)c2cccs2)=C(N2CCN(c3cccc(Cl)c3)CC2)C(=O)c2ccccc21,2,25,6,10,41*,42*
Cc1cccc(C)c1NC(=O)C1C(c2ccc3c(c2)OCO3)=Nc2ccccc2N1C(=O)c1ccccn1 (centres undefined),nt,nt,-4,-12,nt,nt
CN(C)c1ccc(C=C2C=Cc3ccccc32)cc1,-4,19,3,3,-4,nt
CN(C)c1ccc(N=Cc2nc(-c3ccccc3)oc2O)cc1,1,-92,-84,46,6,nt
C=CCn1c(O)c(C2=c3ccccc3=NC2=O)sc1=Nc1ccc(O)cc1,-1,28,17,8,36*,34
O=[N+]([O-])c1ccc(/C=N/Nc2nc(N3CCCCCC3)nc(N3CCCCCC3)n2)o1,2,-5,3,7,-1,nt
COc1ccc(CCCNC(=O)C2Cc3c(-c4ccc5c(c4)OCO5)ccnc3O2)cc1 (centres undefined),0,11,0,-1,nt,nt
COc1ccccc1N1CCN(C(=O)CCn2c(=O)[nH]c3ccccc3c2=O)CC1,2,-6,3,22,1,nt
CN(C)c1ccc(N=Nc2ccc(S(N)(=O)=O)cc2)cc1,1,-3,17,27,39*,39*
Cc1nc2scc(-c3cccs3)c2c(=O)o1,0,-6,0,-6,0,nt
CC(C)C(=O)NC(c1cccs1)c1cc([N+](=O)[O-])c2cccnc2c1O (centres undefined),0,15,16,13,36*,20
O=C(O)c1cc(S(=O)(=O)Nc2cc(Cl)ccc2Oc2ccccc2)ccc1O,3,3,-3,5,39*,38*
COc1ccc(S(=O)(=O)/N=C2\C=C(Nc3ccc(O)cc3)C(=O)c3ccccc32)cc1,0,31,-19,14,55*,50*
CNc1nc(Nc2ccc(C)c(Cl)c2)c2cnn(C)c2n1,0,4,-2,-19,-1,nt
COc1cc(/C=N/Nc2ccccc2[N+](=O)[O-])cc(OC)c1O,0,2,12,7,39*,49*
O/N=C(\c1ccc(Cl)cc1)c1ncc(C(F)(F)F)cc1Cl,1,-8,5,-5,-4,nt
CN(C)c1ccc(N=Nc2ccc(S(=O)(=O)O)cc2)c2ccccc12,-2,7,18,14,48*,52*
COc1ccc(C2/C=C\CN(C(=O)c3ccc(C)cc3)[C@H](Cc3ccccc3)C(=O)N2Cc2ccc(F)cc2)cc1 (some centres undefined),-3,39,-8,1,40*,39*
SMILES,iPSC survival up,FAS TE block,MT1-MMP act inh,SKN-1 inh,DAGLB inhibitor,DAGLB inh conf
O=C1CCN(Cl)C(=O)N1Cl,0,-3,7,-10,nt,nt
Cc1ccc(-n2c(O)c(/C=N/Nc3ccc(S(=O)(=O)N4CCOCC4)cc3[N+](=O)[O-])c3ccccc3c2=O)c(C)c1,0,31,-8,16,35*,46*
Cc1ccc2nc(N(CCN(C)C)C(=O)C3CCN(S(=O)(=O)c4cccs4)CC3)sc2c1,0,20,4,-10,-4,nt
O=C(O)c1nc(-c2ccccc2)c(C(=O)NC2CC2)[nH]1,5,-8,1,12,nt,nt
N#C/C(=C\c1c(N2CCOCC2)nc2ccccn2c1=O)S(=O)(=O)c1ccccc1,4,12,2,-19,-1,nt
CNc1nc(-c2ccc(S(=O)(=O)N3CCCCC3)cc2)cs1,2,12,-1,19,1,nt
COc1cc(/C=C2\SC(=S)N(CCC(=O)Nc3ccccc3)C2=O)cc(OC)c1OC,0,-6,11,14,-1,nt
Cc1ccc(-c2noc(/C=C/c3ccccc3)n2)cc1,3,20,7,7,-21,nt
O=[N+]([O-])c1cc(Cl)cc(/C=N/NC(=S)Nc2ccc(S(=O)(=O)N3CCOCC3)cc2)c1O,0,28,-9,-7,61*,73*
O=[N+]([O-])c1cc(-c2ccccc2)cc([N+](=O)[O-])c1O,2,4,13,-12,43*,53*
COc1ccccc1/C=N\Nc1ccccc1[N+](=O)[O-],-1,12,9,5,35*,37*
CCCCCCCCCCC[C@@H](C[C@@H]1OC(=O)[C@H]1CCCCCC)OC(=O)[C@H](CC(C)C)NC=O,-2,nt,-9,-17,49*,86*
COc1ccc(C(=O)c2[nH]c(N)c(C(=O)NCCc3c[nH]c4ccccc34)c2-c2ccc(C(F)(F)F)cc2)cc1,0,12,8,-6,nt,nt
CCn1c(SCC(=O)Nc2cc(C)on2)nnc1-c1ccncc1,1,-8,9,5,-2,nt
CCOc1ccc(Nc2nnc(SCc3nc4ccccc4c(=O)[nH]3)s2)cc1,2,-2,-4,9,60*,74*
C/C(=N\Nc1ccc(S(N)(=O)=O)cc1[N+](=O)[O-])c1ccc2c(c1)OCO2,0,7,6,-4,37*,42*
O=C1S/C(=C\c2ccc(O)c([N+](=O)[O-])c2)C(=O)N1c1ccccc1Cl,0,18,9,-1,36*,45*
CCCCC(=O)N(C)c1c(CC)nc2c(OCC(=O)c3ccc(F)cc3)cccn12,1,-3,-3,12,nt,nt
